Data on twelve compounds can be found in paper PMC3594550 (Bioorganic & medicinal chemistry, 2012).

Where no end group is shown, it is not given here.

For one data set, the target named is Grb2 SH3C domain (Homo sapiens, UniProt P62993). Put plainly: Surface plasmon resonance. Type of data set: binding. The conditions noted are these: for SPR classification (binder / non-binder) / SPR observed binding behavior (stoichiometry): 50 and 100 µM compound; for SPR classification (binder / non-binder): cut-off 5 RU at 100 µM (KD ≤ 1 mM); for SPR binding behavior above concentrations of 200 µM: compound > 200 µM; for SPR observed binding behavior (stoichiometry): maximum theoretical response 56 RU for 1:1 binding. Summed up:
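Untagged human Grb2 SH3C amine-coupled (EDC/NHS; 100 µM, pH 4.0 acetate) to a CM5 chip at 1500 RU. Compound in HBS-N (10 mM Hepes pH 7.4, 150 mM NaCl) with 5.0% DMSO and 0.01% Tween 20, injected 120 s at 40 µL/min, 25 °C. Double referenced against protein-free cell and buffer blank. DMSO-only and Gab2b peptide (24 µM) controls were run.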
(In general: SPR reads the build-up and loss of mass on a sensor chip optically.)

Data set [1] deals with Grb2 SH3C – Gab2b peptide interaction (Homo sapiens, UniProt P62993). Put plainly: Biochemical competition assay. Type of data set: binding. The conditions noted are these: for competition assay result in words: compound 5 mM; for Hill slope of inhibition curve: concentration-response. Summed up:
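Then 30 min with streptavidin-sepharose beads carrying biotinylated Gab2b peptide; washed with PBS-T. Bound protein read by SDS-PAGE, Coomassie and densitometry, normalised to no-inhibitor control (100%). Sigmoidal inhibition fit by nonlinear regression.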

Data set [2] has as its target Grb2 SH3C (Homo sapiens, UniProt P62993). The data set is described as follows: Isothermal titration calorimetry. The format is binding. The following applies: 1 mM compound titrated into 20 µM Grb2 SH3C, 25 °C. The procedure, abridged:
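Purified Grb2 SH3C (20 µM) in 50 mM Hepes pH 7.5, 50 mM NaCl, 0.5% DMSO, clarified and degassed, 25 °C. Compound (1 mM, same buffer) injected once at 4 µL, then 18 × 15 µL. Heat peaks integrated per mole of compound and plotted against compound:protein molar ratio.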
(Isothermal titration calorimetry measures the heat released or taken up as one component is titrated into another.)

Data set [3] in a line: Solubility / precipitation observed while handling in the competition assay. The format is physicochemical.
The target of data set [4] is Grb2 SH3C. The following applies: read-out: Kd towards Grb2 SH3C; cited from earlier work.

Grb2 SH3C – Gab2b peptide interaction, sequence (P62993 156-215 limits assumed): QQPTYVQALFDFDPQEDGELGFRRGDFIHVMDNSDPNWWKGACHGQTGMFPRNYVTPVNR
Grb2 SH3C domain, sequence (P62993 156-215 limits assumed): as above
Grb2 SH3C (Homo sapiens, UniProt P62993), sequence (P62993 156-215 limits assumed): as above

With `CC1(C)N=C(N)N=C(N)N1c1cc(C(F)(F)F)cc(C(F)(F)F)c1.Cl` [compound 11], the “SPR classification (binder / non-binder)” value on Grb2 SH3C domain is given as “no activity”. Further, in data set [1], the “competition assay result in words” value is given as “no activity”.
On to `CC1(C)N=C(N)N=C(N)N1c1cccc(CCCCc2cccc(N)c2)c1.Cl` [compound 3, 1-(3-(4-(3-Aminophenyl)butyl)phenyl)-6,6-dime thyl-1,6-dihydro-1,3,5-triazine-2,4-diamine•HCl], for which, at Grb2 SH3C domain, the “SPR classification (binder / non-binder)” value was “binders” and the “SPR binding behavior above concentrations of 200 µM” value is recorded as “superstoichiometric binding”. Also, in data set [1], the “Hill slope of inhibition curve” value is reported as −3.1. Besides, on Grb2 SH3C [2], the ITC response result is recorded as “no measurable response above background”.
Regarding `Br.CC1(C)N=C(N)N=C(N)N1c1cccc(CO)c1` [compound 47], the “SPR classification (binder / non-binder)” value at Grb2 SH3C domain is on record as “no activity”. Moreover, the “competition assay result in words” value in data set [1] is listed as “no activity”.
As to `CC(=O)c1ccc(/N=N/c2c(N)nc(N)nc2N)cc1` [compound 46], in data set [3], the aqueous solubility entry is given as “poor aqueous solubility”. In addition, the “SPR classification (binder / non-binder)” value at Grb2 SH3C domain is “binders”.
`CC1(C)N=C(N)N=C(N)N1c1cccc(OCc2cccc(N)c2)c1.Cl` [compound 1]: the “SPR classification (binder / non-binder)” value on Grb2 SH3C domain is reported as “binders”.
Regarding `CC1(C)N=C(N)N=C(N)N1c1cccc(OCCOc2cccc(N)c2)c1.Cl` [compound 9], at Grb2 SH3C domain, the “SPR classification (binder / non-binder)” value is “binders” and the “SPR observed binding behavior (stoichiometry)” value (“SPR observed binding behavior” below) is listed as “superstoichiometric”. Besides, the “competition assay result in words” value in data set [1] is “no activity”.
As for `Cl.Cl.NC1CCC(NC2CCC(N)CC2)CC1` (centres unmarked) [compound 147], on Grb2 SH3C domain, the SPR dissociation entry is reported as “long dissociation time”, the “SPR response relative to the maximum theoretical response” value is recorded as “over 10 times”, the “SPR classification (binder / non-binder)” value was “binders” and the “SPR observed binding behavior” value is reported as “superstoichiometric”. Further, the SPR response level at Grb2 SH3C domain (maximum theoretical response 56 RU) was ~600 RU.
As for `Cc1ccc(O)c(C2CC(=O)NC(N)=N2)c1` (centres unmarked) [compound 156], on Grb2 SH3C domain, the SPR sensorgram quality result is listed as “poor sensorgram shape” and the “SPR classification (binder / non-binder)” value is on record as “binders”.
As to “15-mer Gab2 peptide: positive control Gab2b peptide; sequence: IQPPPVNRNLKPDRK-amide (IQPPPVNRNLKPDRK-NH2)”, at Grb2 SH3C [4], the Kd was 3.2 µM.
As to `Cc1ccc(C(/C=C/c2ccccc2)=N/NC(=N)N)cc1.Cl` [compound 164], in data set [3] (competition assay buffer, compound 5 mM), the “precipitation during the assay” value is “precipitated during the assay”. Further, on Grb2 SH3C domain, the “SPR classification (binder / non-binder)” value is “binders” and the “SPR observed binding behavior” value is recorded as “superstoichiometric”. Besides, the “competition assay result in words” value in data set [1] is on record as “nearly complete inhibition”.
For the compound `CC1(C)N=C(N)N=C(N)N1c1cccc(OCC#N)c1.Cl` [compound 41], at Grb2 SH3C domain, the “SPR classification (binder / non-binder)” value is on record as “binders” and the “SPR binding behavior above concentrations of 200 µM” value was “superstoichiometric binding”. Moreover, in data set [1] (dose range up to 20 mM, data not shown), the “inhibition in concentration-response experiment” value is “unquantifiably weak inhibition”.
With `CC1(C)N=C(N)N=C(N)N1c1cccc(/C=C/C=C/c2cccc([N+](=O)[O-])c2)c1.Cl` [compound 5, 6,6-Dimethyl-1-(3-((1E,3E)-4-(3-nitrophenyl)buta-1,3-dien-1-yl)phenyl)-1,6-dihydro-1,3,5-triazine-2,4-diamine•HCl], on Grb2 SH3C domain, the “SPR classification (binder / non-binder)” value is reported as “binders”, the “SPR observed binding behavior” value is reported as “superstoichiometric” and the “SPR binding behavior above concentrations of 200 µM” value was “superstoichiometric binding”. Also, the “Hill slope of inhibition curve” value in data set [1] is reported as −5.0. Moreover, the “fold increase in affinity relative to compound 3” value in data set [1] (ratio of apparent IC50 values) worked out at 18 fold. Moreover, the ITC response entry at Grb2 SH3C [2] was “significant reaction heats”.

By Kd is commonly meant the constant that tells how readily two partners part at equilibrium.
